Laboratory results reported in ChEMBL document CHEMBL3992547, “Antimicrobial activity of rhodanine-3-acetic acid derivatives” (Bioorg Med Chem, 2017).
Converted amounts (≈) assume the structure as drawn. The source made the active and inactive calls. The rule behind the calls is not given here.

Key:
[1] = system: Candida albicans; test: Antifungal activity against Candida albicans ATCC 44859 after 24 hrs by microdilution broth assay; assay type: functional; settings: ATCC 44859, 24 h
How it was run: (§1)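 Broth microdilution per CLSI M27-A3 and M38-A2 in RPMI 1640 with glutamine, buffered to pH 7.0 with MOPS. Compounds are diluted in DMSO. Final inoculum is 5 × 10³ CFU/mL for yeasts and 0.5–5 × 10⁴ CFU/mL for moulds. Plates are incubated in the dark at 35 °C in humid air and read visually and/or at 540 nm after 24 and 48 h. MIC is ≥80% growth reduction (IC₈₀) for yeasts and ≥50% (IC₅₀) for filamentous fungi.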

[2] = system: Staphylococcus aureus; test: Antibacterial activity against Staphylococcus aureus CCM 4516/08 incubated for 24 hrs under dark condition by microdilution broth assay; assay type: functional; settings: CCM 4516/08, 24 h
How it was run: (§2)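 Broth microdilution per M07-A07, modified, in Mueller-Hinton broth adjusted to pH 7.4 (±0.2). Inoculum is prepared in sterile water to McFarland 0.5 (1.5 × 10⁸ CFU/mL). Plates are incubated in the dark at 35 °C in humid air. MIC is read after 24 and 48 h as at least 95% growth reduction versus control (IC₉₅).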

[3] = system: Aspergillus fumigatus; test: Antifungal activity against Aspergillus fumigatus 231 after 24 hrs by microdilution broth assay; assay type: functional; settings: Aspergillus fumigatus, 231, 24 h; how it was run: as §1
[4] = system: Pseudomonas aeruginosa; test: Antibacterial activity against Pseudomonas aeruginosa CCM 1961 up to 500 uM incubated for 24 to 48 hrs under dark condition by microdilution broth assay; assay type: functional; how it was run: as §2
[5] = system: Mycobacterium kansasii; test: Antimycobacterial activity against Mycobacterium kansasii isolate 235/80 after 14 days by micromethod; assay type: functional; settings: isolate 235/80, 336 h
[6] = system: Candida tropicalis; test: Antifungal activity against Candida tropicalis 156 after 24 hrs by microdilution broth assay; assay type: functional; settings: Candida tropicalis, 156, 24 h; how it was run: as §1
[7] = system: Mycobacterium kansasii; test: Antimycobacterial activity against Mycobacterium kansasii isolate 6509/96 after 7 days by micromethod; assay type: functional; settings: isolate 6509/96, 168 h
[8] = system: Klebsiella pneumoniae; test: Antibacterial activity against Klebsiella pneumoniae D 11750/08 up to 500 uM incubated for 24 to 48 hrs under dark condition by microdilution broth assay; assay type: functional; how it was run: as §2
[9] = system: Mycobacterium avium; test: Antimycobacterial activity against Mycobacterium avium 330/88 measured after 14 days by micromethod; assay type: functional; settings: 330/88, 336 h
[10] = system: Trichophyton mentagrophytes; test: Antifungal activity against Trichophyton mentagrophytes 445 after 120 hrs by microdilution broth assay; assay type: functional; settings: Trichophyton mentagrophytes, 445, 120 h
How it was run: (§3)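 Broth microdilution per CLSI M38-A2 in RPMI 1640 with glutamine, buffered to pH 7.0 with MOPS, with DMSO as diluent. Final inoculum is 0.5–5 × 10⁴ CFU/mL. Plates are incubated in the dark at 35 °C in humid air and read visually and/or at 540 nm after 72 and 120 h. MIC is at least 50% growth reduction versus control.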

[11] = system: Mycobacterium kansasii; test: Antimycobacterial activity against Mycobacterium kansasii isolate 235/80 after 7 days by micromethod; assay type: functional; settings: isolate 235/80, 168 h
[12] = system: Escherichia coli; test: Antibacterial activity against Escherichia coli CCM 4517 incubated for 24 hrs under dark condition by microdilution broth assay; assay type: functional; settings: CCM 4517, 24 h; how it was run: as §2
[13] = system: Klebsiella pneumoniae; test: Antibacterial activity against ESBL positive Klebsiella pneumoniae J 14368/08 up to 500 uM incubated for 24 to 48 hrs under dark condition by microdilution broth assay; assay type: functional; how it was run: as §2
[14] = system: Mycobacterium kansasii; test: Antimycobacterial activity against Mycobacterium kansasii isolate 235/80 after 21 days by micromethod; assay type: functional; settings: isolate 235/80, 504 h
[15] = system: Staphylococcus epidermidis; test: Antibacterial activity against Staphylococcus epidermidis H 6966/08 incubated for 48 hrs under dark condition by microdilution broth assay; assay type: functional; settings: H 6966/08, 48 h; how it was run: as §2
[16] = system: Pichia kudriavzevii; test: Antifungal activity against Candida krusei E28 after 24 to 48 hrs hrs by microdilution broth assay; assay type: functional; how it was run: as §1
[17] = system: Enterococcus; test: Antibacterial activity against Enterococcus sp. J 14365/08 incubated for 48 hrs under dark condition by microdilution broth assay; settings: J 14365/08, 48 h
[18] = system: Escherichia coli; test: Antibacterial activity against Escherichia coli CCM 4517 incubated for 48 hrs under dark condition by microdilution broth assay; assay type: functional; settings: CCM 4517, 48 h; how it was run: as §2
[19] = system: Trichosporon asahii; test: Antifungal activity against Trichosporon asahii 1188 after 24 hrs by microdilution broth assay; assay type: functional; settings: Trichosporon asahii, 1188, 24 h; how it was run: as §1
[20] = system: Candida tropicalis; test: Antifungal activity against Candida tropicalis 156 after 48 hrs by microdilution broth assay; assay type: functional; settings: Candida tropicalis, 156, 48 h; how it was run: as §1
[21] = system: Nakaseomyces glabratus; test: Antifungal activity against Candida glabrata 20/I after 48 hrs by microdilution broth assay; assay type: functional; how it was run: as §1
[22] = system: Staphylococcus aureus; test: Antibacterial activity against Staphylococcus aureus CCM 4516/08 incubated for 48 hrs under dark condition by microdilution broth assay; assay type: functional; settings: CCM 4516/08, 48 h; how it was run: as §2
[23] = system: Staphylococcus aureus; test: Antibacterial activity against methicillin-resistant Staphylococcus aureus H 5996/08 incubated for 48 hrs under dark condition by microdilution broth assay; assay type: functional; settings: H 5996/08, 48 h
How it was run: (§4)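 Microdilution broth method modified per M07-A07, in Mueller-Hinton broth adjusted to pH 7.4 (±0.2). Inoculum made in sterile water to 0.5 McFarland (1.5 × 10⁸ CFU/mL). Plates incubated in the dark at 35 °C in a humid atmosphere, with reads at 24 and 48 h. MIC taken as at least 95% growth reduction (IC₉₅) versus control.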

[24] = system: Mycobacterium kansasii; test: Antimycobacterial activity against Mycobacterium kansasii isolate 6509/96 after 14 days by micromethod; assay type: functional; settings: isolate 6509/96, 336 h
[25] = system: Enterococcus; test: Antibacterial activity against Enterococcus sp. J 14365/08 incubated for 24 hrs under dark condition by microdilution broth assay; settings: J 14365/08, 24 h
[26] = system: Mycobacterium avium; test: Antimycobacterial activity against Mycobacterium avium 330/88 measured after 21 days by micromethod; assay type: functional; settings: 330/88, 504 h
[27] = system: Trichophyton mentagrophytes; test: Antifungal activity against Trichophyton mentagrophytes 445 after 72 hrs by microdilution broth assay; assay type: functional; settings: Trichophyton mentagrophytes, 445, 72 h; how it was run: as §3
[28] = system: Mycobacterium tuberculosis; test: Antimycobacterial activity against Mycobacterium tuberculosis H37Rv 331/88 measured after 21 days by micromethod; assay type: functional; settings: H37Rv 331/88, 504 h
[29] = system: Staphylococcus epidermidis; test: Antibacterial activity against Staphylococcus epidermidis H 6966/08 incubated for 24 hrs under dark condition by microdilution broth assay; assay type: functional; settings: H 6966/08, 24 h; how it was run: as §2
[30] = system: Mycobacterium tuberculosis; test: Antimycobacterial activity against Mycobacterium tuberculosis H37Rv 331/88 measured after 14 days by micromethod; assay type: functional; settings: H37Rv 331/88, 336 h
[31] = system: Mycobacterium kansasii; test: Antimycobacterial activity against Mycobacterium kansasii isolate 6509/96 after 21 days by micromethod; assay type: functional; settings: isolate 6509/96, 504 h
[32] = system: Nakaseomyces glabratus; test: Antifungal activity against Candida glabrata 20/I after 24 hrs by microdilution broth assay; assay type: functional; how it was run: as §1
[33] = system: Lichtheimia corymbifera; test: Antifungal activity against Absidia corymbifera 272 after 24 to 48 hrs hrs by microdilution broth assay; assay type: functional; how it was run: as §1
[34] = system: Staphylococcus aureus; test: Antibacterial activity against methicillin-resistant Staphylococcus aureus H 5996/08 incubated for 24 hrs under dark condition by microdilution broth assay; assay type: functional; settings: H 5996/08, 24 h; how it was run: as §4
[35] = Solubility of the compound in Sula's semisynthetic medium up to 1 mM; assay type: physicochemical
[36] = system: Trichosporon asahii; test: Antifungal activity against Trichosporon asahii 1188 after 48 hrs by microdilution broth assay; assay type: functional; settings: Trichosporon asahii, 1188, 48 h; how it was run: as §1
[37] = system: Aspergillus fumigatus; test: Antifungal activity against Aspergillus fumigatus 231 after 48 hrs by microdilution broth assay; assay type: functional; settings: Aspergillus fumigatus, 231, 48 h; how it was run: as §1
[38] = system: Candida albicans; test: Antifungal activity against Candida albicans ATCC 44859 after 48 hrs by microdilution broth assay; assay type: functional; settings: ATCC 44859, 48 h; how it was run: as §1

Compound O=C(CN1C(=O)CSC1=S)Oc1ccc(C(F)(F)F)cc1 has an MIC80 [1] greater than 500 µM, an MIC95 [2] of 15.6 µM (≈ 5.24 µg/mL) and an MIC50 [3] greater than 500 µM. The Activity [4] was “inactive”, the MIC [5] was 1000 µM (≈ 335 µg/mL) and the MIC80 [6] was greater than 500 µM. For the same compound, the MIC [7] was 1000 µM (≈ 335 µg/mL), the Activity [8] was “inactive” and the MIC [9] was 1000 µM (≈ 335 µg/mL). For the same compound, the MIC50 [10] was 250 µM (≈ 83.8 µg/mL), the MIC [11] was 1000 µM (≈ 335 µg/mL) and the MIC95 [12] was greater than 500 µM. The Activity [13] was “inactive”, the MIC [14] was 1000 µM (≈ 335 µg/mL) and the MIC95 [15] was 62.5 µM (≈ 21 µg/mL). For the same compound, the Activity [16] was “inactive”, the MIC95 [17] was 62.5 µM (≈ 21 µg/mL) and the MIC95 [18] was greater than 500 µM. It also gave an MIC80 [19] of 500 µM (≈ 168 µg/mL), an MIC80 [20] greater than 500 µM and an MIC80 [21] greater than 500 µM. The MIC95 [22] was 62.5 µM (≈ 21 µg/mL), the MIC95 [23] was 62.5 µM (≈ 21 µg/mL) and the MIC [24] was 1000 µM (≈ 335 µg/mL). The MIC95 [25] was 15.6 µM (≈ 5.24 µg/mL), the MIC [26] was 1000 µM (≈ 335 µg/mL) and the MIC50 [27] was 125 µM (≈ 41.9 µg/mL). The MIC [28] was 1000 µM (≈ 335 µg/mL), the MIC95 [29] was 15.6 µM (≈ 5.24 µg/mL) and the MIC [30] was 500 µM (≈ 168 µg/mL). The MIC [31] was 1000 µM (≈ 335 µg/mL), the MIC80 [32] was 500 µM (≈ 168 µg/mL) and the Activity [33] was “inactive”. The MIC95 [34] was 15.6 µM (≈ 5.24 µg/mL), the solubility [35] was “Soluble” and the MIC80 [36] was greater than 500 µM. The MIC50 [37] was greater than 500 µM and the MIC80 [38] was greater than 500 µM.
For O=C(O)CN1C(=O)/C(=C/c2ccc(O)cc2)SC1=S, the MIC80 [1] was 500 µM (≈ 148 µg/mL), the MIC95 [2] was 500 µM (≈ 148 µg/mL) and the MIC50 [3] was greater than 500 µM. The Activity [4] was “inactive”, the MIC [5] was 1000 µM (≈ 295 µg/mL) and the MIC80 [6] was greater than 500 µM. The MIC [7] was 1000 µM (≈ 295 µg/mL), the Activity [8] was “inactive” and the MIC [9] was 1000 µM (≈ 295 µg/mL). The MIC50 [10] was greater than 500 µM, the MIC [11] was 1000 µM (≈ 295 µg/mL) and the MIC95 [12] was greater than 500 µM. The Activity [13] was “inactive”, the MIC [14] was 1000 µM (≈ 295 µg/mL) and the MIC95 [15] was 500 µM (≈ 148 µg/mL). For the same compound, the Activity [16] was “inactive”, the MIC95 [17] was greater than 500 µM and the MIC95 [18] was greater than 500 µM. For the same compound, the MIC80 [19] was greater than 500 µM, the MIC80 [20] was greater than 500 µM and the MIC80 [21] was greater than 500 µM. The MIC95 [22] was greater than 500 µM, the MIC95 [23] was greater than 500 µM and the MIC [24] was 1000 µM (≈ 295 µg/mL). For the same compound, the MIC95 [25] was greater than 500 µM, the MIC [26] was 1000 µM (≈ 295 µg/mL) and the MIC50 [27] was greater than 500 µM. It also gave an MIC [28] of 1000 µM (≈ 295 µg/mL), an MIC95 [29] of 250 µM (≈ 73.8 µg/mL) and an MIC [30] of 1000 µM (≈ 295 µg/mL). For the same compound, the MIC [31] was 1000 µM (≈ 295 µg/mL), the MIC80 [32] was greater than 500 µM and the Activity [33] was “inactive”. For the same compound, the MIC95 [34] was 500 µM (≈ 148 µg/mL), the solubility [35] was “Soluble” and the MIC80 [36] was greater than 500 µM. The MIC50 [37] was greater than 500 µM and the MIC80 [38] was 500 µM (≈ 148 µg/mL).
